Active and inactive are the calls of the source. The rule behind the calls is not given here.

The term IC50 denotes the point on the concentration scale where inhibition reaches its midpoint. As usually defined, the Ki is the dissociation constant of the complex between target and ligand, obtained from inhibition or displacement. Read a low Ki as a stronger hold on the target. As usually defined, the inhibition is the share of the control response that was lost under treatment.

In assay [1] the target is T1, Lysophosphatidic acid receptor 3 (Homo sapiens, UniProt Q9UBY5).
T1 sequence (Q9UBY5 whole entry): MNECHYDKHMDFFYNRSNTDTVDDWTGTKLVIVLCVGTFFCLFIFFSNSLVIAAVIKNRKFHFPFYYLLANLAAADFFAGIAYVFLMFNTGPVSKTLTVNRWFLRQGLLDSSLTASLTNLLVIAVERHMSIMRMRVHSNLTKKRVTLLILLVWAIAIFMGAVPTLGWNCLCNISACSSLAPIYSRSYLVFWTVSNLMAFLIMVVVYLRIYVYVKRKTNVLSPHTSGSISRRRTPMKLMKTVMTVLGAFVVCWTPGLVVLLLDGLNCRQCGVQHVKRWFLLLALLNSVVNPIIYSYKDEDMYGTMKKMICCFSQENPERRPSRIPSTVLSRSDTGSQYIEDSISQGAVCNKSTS
The assay is described as follows: (§1) Antagonist activity at LPA3 receptor expressed in rat RH7777 cells assessed as inhibition of LPA-induced intracellular calcium response. Format: functional, cell-based. In outline:
(§2)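 Cells stably expressing the receptor were plated, cultured overnight, serum-starved for 4-6 h and loaded with fura-2. LPA-induced Ca2+ mobilization was measured as the 520 nm emission ratio at 340/380 nm excitation. Compounds were dissolved in methanol and diluted in buffer. IC50 came from concentration-response curves, with samples in quadruplicate.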
Background: Calcium assays in cells follow changes in intracellular calcium, usually with a dye or a luminescent sensor.

Assay [2] concerns the target T1, Lysophosphatidic acid receptor 3. The assay is described as follows: Binding affinity to LPA3.
Assay [3] addresses T2, Lysophosphatidic acid receptor 1 (Homo sapiens, UniProt Q92633). In words: Binding affinity to LPA1.
For assay [4], the target named is T2, Lysophosphatidic acid receptor 1. The assay is described as follows: Antagonist activity at LPA1 receptor expressed in rat RH7777 cells assessed as inhibition of LPA-induced intracellular calcium response. Format: functional, cell-based. In a few lines:
as §2

The target of assay [5] is Lysophosphatidic acid receptor 3 (Homo sapiens) (UniProt Q9UBY5). In words: Antagonist activity at LPA3 receptor expressed in rat RH7777 cells assessed as inhibition of LPA-induced calcium response at 10 uM.
The target in assay [6] is T3, Lysophosphatidic acid receptor 3 (Homo sapiens) (UniProt Q9UBY5).
T3 sequence (whole entry): T1 sequence (Q9UBY5 whole entry)
The assay is described as follows: Agonist activity at LPA3 receptor expressed in rat RH7777 cells assessed as effect on intracellular calcium response at 10 uM. Format: functional, cell-based. In a few lines: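 Agonist test: compound (methanol stock diluted in buffer) was applied alone to fura-2-loaded, stably receptor-expressing cells after overnight culture and 4-6 h in serum-free medium. Intracellular Ca2+ was followed as the 520 nm emission ratio at 340/380 nm excitation. Run in quadruplicate.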

The target in assay [7] is T3, Lysophosphatidic acid receptor 3 (Homo sapiens). The description is as §1. Format: functional, cell-based. In outline:
as §2

The target of assay [8] is T4, Lysophosphatidic acid receptor 5 (Homo sapiens, UniProt Q9H1C0). In words: Binding affinity to LPA5.
T4 sequence (Q9H1C0 whole entry): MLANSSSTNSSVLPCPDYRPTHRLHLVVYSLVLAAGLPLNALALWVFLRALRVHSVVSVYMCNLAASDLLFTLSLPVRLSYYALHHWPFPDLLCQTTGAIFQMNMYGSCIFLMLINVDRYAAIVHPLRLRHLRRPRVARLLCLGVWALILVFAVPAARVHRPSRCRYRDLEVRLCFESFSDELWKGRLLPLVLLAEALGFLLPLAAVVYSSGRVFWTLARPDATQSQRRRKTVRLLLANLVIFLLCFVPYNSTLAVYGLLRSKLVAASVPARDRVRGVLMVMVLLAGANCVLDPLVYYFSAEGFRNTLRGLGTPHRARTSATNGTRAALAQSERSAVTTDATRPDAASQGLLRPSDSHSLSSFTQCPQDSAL
The target of assay [9] is T4, Lysophosphatidic acid receptor 5. The assay is described as follows: Antagonist activity at LPA5 receptor expressed in rat RH7777 cells assessed as inhibition of LPA-induced intracellular calcium response. Format: functional, cell-based. In outline: as §2

T2 sequence (Q92633 whole entry): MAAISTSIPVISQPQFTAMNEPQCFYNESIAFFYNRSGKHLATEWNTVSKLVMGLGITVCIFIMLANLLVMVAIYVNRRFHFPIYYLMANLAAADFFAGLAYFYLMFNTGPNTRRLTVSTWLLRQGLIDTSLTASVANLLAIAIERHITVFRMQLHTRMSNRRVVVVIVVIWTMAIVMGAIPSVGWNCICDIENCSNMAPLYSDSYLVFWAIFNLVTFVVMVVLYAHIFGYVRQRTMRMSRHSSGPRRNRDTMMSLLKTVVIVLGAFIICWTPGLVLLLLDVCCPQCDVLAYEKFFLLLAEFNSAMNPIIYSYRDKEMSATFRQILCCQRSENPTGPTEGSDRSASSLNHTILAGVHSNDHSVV

For `Cc1ccc(Oc2ccc3c(c2)C(=O)N(CC(=O)O)C3=O)cc1`, the IC50 in [1] is 2990 nM; in [4] it was 609 nM. Further, the results for the inhibition constant Ki in [2] and in assay [3] were 1080 nM and 311 nM, respectively.

In the case of `O=C(O)CCCN1C(=O)c2ccc(Oc3cccc([N+](=O)[O-])c3)cc2C1=O`, the inhibition in [5] was 18%.

Turning to `CC(=O)COc1ccc(NC(=O)CN2C(=O)c3ccc([N+](=O)[O-])cc3C2=O)cc1`, the outcome in assay [6] was Active.

Take `O=C(O)c1ccccc1N1C(=O)c2ccc(Oc3ccc([N+](=O)[O-])cc3)cc2C1=O`: the inhibition in assay [5] was found to be 38%.

On to `O=C(O)CCCN1C(=O)c2ccc(C(=O)c3cccc([N+](=O)[O-])c3)cc2C1=O`, for which the inhibition in [5] turned out to be 10%.

Regarding `O=C1c2ccc(Oc3cccc([N+](=O)[O-])c3)cc2C(=O)N1Cc1cccnc1`, in assay [5], the inhibition was determined as 38%.

Consider `O=C(O)CN1C(=O)c2ccc(C(=O)c3cccc([N+](=O)[O-])c3)cc2C1=O`, for which the result in [6] was Active.

As for `CC(=O)c1ccc(NC(=O)c2cccc(N3C(=O)c4ccc([N+](=O)[O-])cc4C3=O)c2)cc1`, in assay [5], the inhibition was found to be 18%.

For the compound `O=C(O)COc1ccc(N2C(=O)c3ccc(Oc4cccc([N+](=O)[O-])c4)cc3C2=O)cc1`, in assay [6], the result was Active.

With `O=C(O)CN1C(=O)c2ccc(Oc3cccc([N+](=O)[O-])c3)cc2C1=O`, the Imax in [7] worked out at 50%.

Consider `Cc1c(C(=O)O)cccc1N1C(=O)c2ccc(Oc3cccc([N+](=O)[O-])c3)cc2C1=O`, for which the inhibition in [5] was 42%.

Turning to `O=C(O)c1cc(C(=O)O)cc(N2C(=O)c3ccc(Oc4cccc([N+](=O)[O-])c4)cc3C2=O)c1`, the inhibition in assay [5] was 43%.

Regarding `O=C(O)c1ccc2c(c1)C(=O)N(c1cccc(Oc3ccc([N+](=O)[O-])cc3)c1)C2=O`, the figures for the inhibition constant Ki in assay [8], in assay [2] and in assay [3] were 292 nM, 230 nM and 48 nM, respectively. For the same compound, the IC50 in [9] stood at 463 nM; in [1], 752 nM; in assay [4], 94 nM. Moreover, the inhibition in assay [5] was 82%.

(Values after ChEMBL document CHEMBL1152645, “Structure-based drug design identifies novel LPA3 antagonists” (Bioorg Med Chem, 2009).)
